Results from ChEMBL document CHEMBL1130034, “Dual metalloprotease inhibitors: mercaptoacetyl-based fused heterocyclic dipeptide mimetics as inhibitors of angiotensin-converting enzyme and neutral endopeptidase” (J Med Chem, 1997).

How the values were obtained:
Rattus norvegicus [1] = assay: % inhibition of AI pressor response at 30 minutes after intravenous administration of 0.5 micro mol/kg of compound in rat; format: functional
Outline: (§1)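 Normotensive rats given intravenous angiotensin I challenges to raise mean arterial pressure. Compound dosed intravenously at 0.5 μmol/kg. Pressor response measured before dosing (control) and at set times afterward. Percent change from the control response taken as % inhibition. Maximal response usually seen about 2 min after dosing.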

Rattus norvegicus [2] = assay: 50% inhibition of the AI pressor response in normotensive rat after intravenous administration at a dose 0.5 umol/kg; format: functional
Rattus norvegicus [3] = assay: % inhibition of AI pressor response at 60 minutes after intravenous administration of 0.5 micro mol/kg of compound in rat; format: functional; outline: as §1
Rattus norvegicus [4] = assay: % inhibition of AI pressor response at 2 minutes after intravenous administration of 0.5 micro mol/kg of compound in rat; format: functional; outline: as §1
Neprilysin = biological target: T1, Neprilysin (Rattus norvegicus, UniProt P07861); assay: In vitro inhibition of neutral endopeptidase purified from rat kidney using fluorimetry assay; details: read-out: I50
T1 sequence (P07861 whole entry): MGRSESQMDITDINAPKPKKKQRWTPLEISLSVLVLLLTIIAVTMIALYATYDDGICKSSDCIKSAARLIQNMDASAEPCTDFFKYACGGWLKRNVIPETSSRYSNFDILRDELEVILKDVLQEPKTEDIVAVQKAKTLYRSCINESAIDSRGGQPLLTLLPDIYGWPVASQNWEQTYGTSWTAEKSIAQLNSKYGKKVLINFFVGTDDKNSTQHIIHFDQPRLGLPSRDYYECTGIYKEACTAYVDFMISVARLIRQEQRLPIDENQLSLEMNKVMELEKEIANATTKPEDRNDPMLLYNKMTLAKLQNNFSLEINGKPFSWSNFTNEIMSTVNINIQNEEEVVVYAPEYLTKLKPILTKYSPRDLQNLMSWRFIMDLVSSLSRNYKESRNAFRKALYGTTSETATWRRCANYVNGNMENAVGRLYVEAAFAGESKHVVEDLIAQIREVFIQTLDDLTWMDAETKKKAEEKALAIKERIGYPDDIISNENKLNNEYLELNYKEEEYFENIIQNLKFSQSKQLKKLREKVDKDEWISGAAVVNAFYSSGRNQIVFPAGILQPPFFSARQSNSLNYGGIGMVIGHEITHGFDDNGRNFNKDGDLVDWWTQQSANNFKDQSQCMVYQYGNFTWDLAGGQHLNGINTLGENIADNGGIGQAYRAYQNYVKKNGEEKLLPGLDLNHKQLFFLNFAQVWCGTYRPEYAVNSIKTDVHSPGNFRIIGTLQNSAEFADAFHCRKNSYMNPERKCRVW
Outline: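 Enzyme from purified rat kidney; fluorometric read-out with dansyl-Gly-Phe-Arg as substrate; I50 reported.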

[5] = biological target: T2, Angiotensin-converting enzyme (Oryctolagus cuniculus, UniProt P12822); assay: In vitro inhibition of ACE (Angiotensin I converting enzyme) isolated from rabbit lung extract; details: read-out: I50
T2 sequence (P12822 whole entry): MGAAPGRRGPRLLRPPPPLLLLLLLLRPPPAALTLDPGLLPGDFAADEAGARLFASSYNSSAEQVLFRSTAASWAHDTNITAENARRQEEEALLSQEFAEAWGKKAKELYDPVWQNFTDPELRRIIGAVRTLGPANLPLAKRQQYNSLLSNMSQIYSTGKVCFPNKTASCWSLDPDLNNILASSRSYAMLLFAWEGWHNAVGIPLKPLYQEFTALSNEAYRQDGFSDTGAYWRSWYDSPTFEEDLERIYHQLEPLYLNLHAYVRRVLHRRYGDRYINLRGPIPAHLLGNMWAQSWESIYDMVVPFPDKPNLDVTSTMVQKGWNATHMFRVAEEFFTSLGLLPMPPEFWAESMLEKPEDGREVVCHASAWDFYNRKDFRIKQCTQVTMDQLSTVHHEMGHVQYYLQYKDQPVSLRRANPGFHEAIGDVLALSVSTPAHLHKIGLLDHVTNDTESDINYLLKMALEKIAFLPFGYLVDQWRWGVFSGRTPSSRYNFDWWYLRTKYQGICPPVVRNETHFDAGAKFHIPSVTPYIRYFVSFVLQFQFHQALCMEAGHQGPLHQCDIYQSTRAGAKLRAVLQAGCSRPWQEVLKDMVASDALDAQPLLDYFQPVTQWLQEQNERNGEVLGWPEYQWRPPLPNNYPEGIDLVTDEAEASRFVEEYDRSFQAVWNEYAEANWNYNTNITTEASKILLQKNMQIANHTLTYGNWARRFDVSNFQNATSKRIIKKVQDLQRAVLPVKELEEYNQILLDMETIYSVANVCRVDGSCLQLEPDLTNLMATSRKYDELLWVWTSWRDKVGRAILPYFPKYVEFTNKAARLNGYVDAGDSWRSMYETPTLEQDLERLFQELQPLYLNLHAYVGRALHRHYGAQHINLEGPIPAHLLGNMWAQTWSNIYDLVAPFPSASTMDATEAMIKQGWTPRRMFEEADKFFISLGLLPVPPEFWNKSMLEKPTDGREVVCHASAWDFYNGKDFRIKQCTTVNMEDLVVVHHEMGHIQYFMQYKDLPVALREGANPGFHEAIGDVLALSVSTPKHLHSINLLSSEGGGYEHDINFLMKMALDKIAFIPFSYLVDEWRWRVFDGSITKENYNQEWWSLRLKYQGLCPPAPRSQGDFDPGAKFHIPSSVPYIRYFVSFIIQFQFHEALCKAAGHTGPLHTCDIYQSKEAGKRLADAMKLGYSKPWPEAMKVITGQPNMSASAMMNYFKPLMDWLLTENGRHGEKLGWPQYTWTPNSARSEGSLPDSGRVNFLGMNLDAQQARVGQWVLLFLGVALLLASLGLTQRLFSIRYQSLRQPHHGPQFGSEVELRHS
Outline: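 Enzyme source is rabbit lung extract; substrate hippuryl-L-histidyl-L-leucine (HHL); I50 reported.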

Rattus norvegicus [6] = assay: % inhibition of AI pressor response at 120 minutes after intravenous administration of 0.5 micro mol/kg of compound in rat; format: functional; outline: as §1
Rattus norvegicus [7] = assay: Decreased Mean arterial pressure (MAP) in rat after single oral dose of 30 umol/kg; format: functional, Artery
Outline: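 Conscious sodium-depleted spontaneously hypertensive rats, n = 7 per group. Single oral dose of 30 μmol/kg (~12 mg/kg); vehicle 5% NaHCO3. Mean arterial pressure followed as change from pre-dose baseline over 24 h.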

Q: With O=C(N[C@H]1CCO[C@H]2CC[C@@H](C(=O)O)N2C1=O)[C@@H](S)Cc1ccccc1 as the molecule, how does the Inhibition (Rattus norvegicus [1]) read?
A: 63%

Q: And the ED50 (Rattus norvegicus [2])?
A: 0.06 µmol/kg

Q: What about the Inhibition (Rattus norvegicus [3]) of the same molecule?
A: 3%

Q: What about the Inhibition (Rattus norvegicus [4]) of the same molecule?
A: 79%

Q: What about the IC50 (Neprilysin) of the same molecule?
A: 26 nM

Q: What about the IC50 [5] of the same molecule?
A: 7 nM

Q: What does the source list for CCOC(C)=O.O=C(N[C@H]1CCO[C@H]2CCC[C@@H](C(=O)O)N2C1=O)[C@@H](S)Cc1ccccc1?
A: Inhibition (Rattus norvegicus [1]): 3%; ED50 (Rattus norvegicus [2]): 0.05 µmol/kg; Inhibition (Rattus norvegicus [4]): 83%; IC50 (Neprilysin): 9 nM; IC50 [5]: 8 nM

Q: What does the source list for CCOC(C)=O.O=C(N[C@H]1CS[C@H]2CCC[C@@H](C(=O)O)N2C1=O)[C@@H](S)Cc1ccccc1?
A: Inhibition (Rattus norvegicus [1]): 3%; ED50 (Rattus norvegicus [2]): 0.23 µmol/kg; Inhibition (Rattus norvegicus [4]): 78%; IC50 (Neprilysin): 42 nM; IC50 [5]: 5 nM

Q: For O=C(N[C@H]1CCC[C@H]2CCC[C@@H](C(=O)O)N2C1=O)[C@@H](S)Cc1ccccc1, which Inhibition (Rattus norvegicus [1]) is on record?
A: 65%

Q: And the Inhibition (Rattus norvegicus [3])?
A: 35%

Q: And the Inhibition (Rattus norvegicus [4])?
A: 71%

Q: What about the Inhibition (Rattus norvegicus [6]) of the same molecule?
A: 11%

Q: What does the source list for O=C(N[C@H]1CCC[C@H]2CC[C@@H](C(=O)O)N2C1=O)[C@@H](S)Cc1ccccc1?
A: Inhibition (Rattus norvegicus [1]): 34%; Inhibition (Rattus norvegicus [3]): 3%; Inhibition (Rattus norvegicus [4]): 75%

Q: For O=C(N[C@H]1CCS[C@H]2CC[C@@H](C(=O)O)N2C1=O)[C@@H](S)Cc1ccccc1, which Inhibition (Rattus norvegicus [1]) is on record?
A: 76%

Q: What about the ED50 (Rattus norvegicus [2]) of the same molecule?
A: 0.03 µmol/kg

Q: And the Inhibition (Rattus norvegicus [3])?
A: 60%

Q: And the Inhibition (Rattus norvegicus [4])?
A: 82%

Q: What about the Inhibition (Rattus norvegicus [6]) of the same molecule?
A: 25%

Q: And the IC50 (Neprilysin)?
A: 4 nM

Q: And the IC50 [5]?
A: 4 nM

Q: CCC(=O)O[C@@H](O[P@](=O)(CCCCc1ccccc1)CC(=O)N1C[C@H](C2CCCCC2)C[C@H]1C(=O)O)C(C)C [FOSINOPRIL] was tested. Which MAP (Rattus norvegicus [7]) did it give?
A: 20 mmHg

Q: For O=C(N[C@H]1CCS[C@H]2CCC[C@@H](C(=O)O)N2C1=O)[C@@H](S)Cc1ccccc1 [OMAPATRILAT], which MAP (Rattus norvegicus [7]) is on record?
A: 40 mmHg

Q: What about the Inhibition (Rattus norvegicus [1]) of the same molecule?
A: 66%

Q: What about the ED50 (Rattus norvegicus [2]) of the same molecule?
A: 0.07 µmol/kg

Q: What about the Inhibition (Rattus norvegicus [3]) of the same molecule?
A: 60%

Q: What about the Inhibition (Rattus norvegicus [4]) of the same molecule?
A: 76%

Q: And the Inhibition (Rattus norvegicus [6])?
A: 58%

Q: What about the IC50 (Neprilysin) of the same molecule?
A: 8 nM

Q: What about the IC50 [5] of the same molecule?
A: 5 nM
